In experiment [1] the test system is Escherichia coli. Nature of the experiment: Antimicrobial activity against Escherichia coli GC 2253 expressing IRT2 beta-lactamase after 18 to 24 hrs by broth microdilution method. It counts as functional. A digest of the protocol: (§1)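 CLSI broth microdilution in Mueller–Hinton II broth. Serial dilutions of piperacillin alone or piperacillin plus inhibitor; inoculum 10⁵ CFU/ml. Piperacillin + tazobactam run as comparator. MIC read as endpoint.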

Experiment [2] relates to Enterobacter cloacae. Nature of the experiment: Antimicrobial activity against Enterobacter cloacae GC 4142 expressing AmpC beta-lactamase after 18 to 24 hrs by broth microdilution method. It counts as functional. In outline: as §1
Experiment [3] concerns Escherichia coli. Nature of the experiment: Antimicrobial activity against Escherichia coli GC 2883 expressing OXA10 and PSE2 beta-lactamase after 18 to 24 hrs by broth microdilution method. It counts as functional. A digest of the protocol: as §1
Experiment [4] deals with Escherichia coli. Nature of the experiment: Antimicrobial activity against Escherichia coli GC 2847 expressing TEM1 beta-lactamase after 18 to 24 hrs by broth microdilution method. It counts as functional. In outline:
as §1

Experiment [5] deals with Escherichia coli. Nature of the experiment: Antimicrobial activity against Escherichia coli GC 2920 expressing IRT2 beta-lactamase after 18 to 24 hrs by broth microdilution method. The format is functional. In outline: as §1
In experiment [6] the test system is Serratia marcescens. Nature of the experiment: Antimicrobial activity against Serratia marcescens GC 4132 expressing AmpC beta-lactamase after 18 to 24 hrs by broth microdilution method. It counts as functional. A digest of the protocol:
as §1

Experiment [7] has as its system Escherichia coli. Nature of the experiment: Antibacterial efficacy against Escherichia coli LSU 80-8 infected ip dosed CD1 mouse model. It counts as functional. In outline:
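Female CD-1 mice, five per dose level, five dose levels per compound. Lethal intraperitoneal challenge (10–100 LD₅₀), then intravenous piperacillin alone or piperacillin plus inhibitor at a 4:1 (Pip:Inhibitor) ratio. Survival read at 7 days; ratios from three separate tests pooled; ED₅₀ by probit analysis.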

The subject of experiment [8] is Escherichia coli. As to the kind of experiment: Antimicrobial activity against Escherichia coli GC 2203 after 18 to 24 hrs by broth microdilution method. The format is functional. In outline: as §1
The subject of experiment [9] is Stenotrophomonas maltophilia. Nature of the experiment: Antimicrobial activity against Stenotrophomonas maltophilia GC 1721 expressing L1 beta-lactamase after 18 to 24 hrs by broth microdilution method. The format is functional. In outline: as §1
In experiment [10] the test system is Serratia marcescens. As to the kind of experiment: Antimicrobial activity against Serratia marcescens GC 1781 expressing Sme1 and AmpC beta-lactamase after 18 to 24 hrs by broth microdilution method. It counts as functional. A digest of the protocol:
as §1

Experiment [11] in a line: Inhibition of TEM1 beta-lactamase. In outline:
(§2)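 Spectrophotometric β-lactamase inhibition assay (Bush method) with nitrocefin as substrate. Tazobactam standard included in each experiment. IC₅₀ derived by curve fitting.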

Experiment [12] deals with Escherichia coli. Nature of the experiment: Antimicrobial activity against Escherichia coli GC 2844 after 18 to 24 hrs by broth microdilution method. The format is functional. A digest of the protocol: as §1
In experiment [13] the test system is Enterobacter cloacae. Nature of the experiment: Antimicrobial activity against Enterobacter cloacae GC 1477 expressing AmpC beta-lactamase after 18 to 24 hrs by broth microdilution method. It counts as functional. A digest of the protocol:
as §1

In experiment [14] the test system is Staphylococcus aureus. As to the kind of experiment: Antimicrobial activity against Staphylococcus aureus GC 2216 after 18 to 24 hrs by broth microdilution method. It counts as functional. A digest of the protocol:
as §1

In experiment [15] the test system is Escherichia coli. As to the kind of experiment: Antimicrobial activity against Escherichia coli GC 2894 expressing AmpC beta-lactamase after 18 to 24 hrs by broth microdilution method. It counts as functional. In outline: as §1
Experiment [16] concerns Enterobacter cloacae. As to the kind of experiment: Antimicrobial activity against Enterobacter cloacae GC 6991 expressing AmpC beta-lactamase after 18 to 24 hrs by broth microdilution method. It counts as functional. A digest of the protocol: as §1
Experiment [17] deals with Escherichia coli. As to the kind of experiment: Antimicrobial activity against Escherichia coli GC 2804 expressing imp beta-lactamase after 18 to 24 hrs by broth microdilution method. It counts as functional. In outline: as §1
Experiment [18] is described as follows: Inhibition of AmpC beta-lactamase. A digest of the protocol:
as §2

In experiment [19] the test system is Escherichia coli. As to the kind of experiment: Antimicrobial activity against Escherichia coli GC 2905 expressing P99 beta-lactamase after 18 to 24 hrs by broth microdilution method. It counts as functional. A digest of the protocol: as §1
Experiment [20] can be described thus: Inhibition of Imi1 beta lactamase.
Experiment [21] deals with Enterobacter cloacae. As to the kind of experiment: Antimicrobial activity against Enterobacter cloacae GC 1475 expressing P99 beta-lactamase after 18 to 24 hrs by broth microdilution method. The format is functional. In outline: as §1
Experiment [22] has as its system Escherichia coli. As to the kind of experiment: Antimicrobial activity against Escherichia coli GC 2906 expressing Imi1 beta-lactamase after 18 to 24 hrs by broth microdilution method. The format is functional. In outline:
as §1

Experiment [23] concerns Escherichia coli. As to the kind of experiment: Antimicrobial activity against Escherichia coli GC 2805 expressing CcrA beta-lactamase after 18 to 24 hrs by broth microdilution method. It counts as functional. In outline: as §1
The test system of experiment [24] is Pseudomonas aeruginosa. Nature of the experiment: Antimicrobial activity against Pseudomonas aeruginosa GC 1764 expressing AmpC beta-lactamase after 18 to 24 hrs by broth microdilution method. The format is functional. A digest of the protocol:
as §1

On to `O=C([O-])C1=CS[C@@H]2/C(=C\c3cn4c5c(sc4n3)CCCC5)C(=O)N12.[Na+]`, for which the minimal inhibitory concentration (MIC) came to 16 mg/L in [1]; 8 mg/L in experiment [2]; 2 mg/L in [3]; 8 mg/L in experiment [4]; 2 mg/L in experiment [5]; 2 mg/L in experiment [6]. The MIC in experiment [8] is 2 mg/L; in [9], above 64 mg/L; in experiment [10], 1 mg/L; in experiment [12], 2 mg/L; in experiment [13], 32 mg/L; in experiment [14], below 0.06 mg/L. Also, the minimal inhibitory concentration (MIC) in [15] was 4 mg/L; in experiment [16] it was 16 mg/L; in experiment [17], below 0.06 mg/L; in [19], 4 mg/L; in [21], 8 mg/L; in experiment [22], 2 mg/L. Moreover, the minimum inhibitory concentration (MIC) was above 64 mg/L in experiment [23] and 2 mg/L in experiment [24]. Also, it took a dose of 23.3 mg/kg to reach the 50% effect level in experiment [7] (ED50). In addition, the figures for the IC50 in experiment [11], in [18] and in experiment [20] were 1.9 nM, 0.62 nM and 33 nM, respectively.
For `O=C([O-])C1=CS[C@@H]2/C(=C\c3cn4c(n3)nc3n4CCCC3)C(=O)N12.[Na+]`, the MIC was determined as 16 mg/L in experiment [1]; 8 mg/L in [2]; 2 mg/L in experiment [3]; 8 mg/L in experiment [4]; 2 mg/L in experiment [5]; 1 mg/L in experiment [6]. Further, the minimum inhibitory concentration (MIC) in experiment [8] is 1 mg/L; in experiment [9], above 64 mg/L; in [10], 0.5 mg/L; in experiment [12], 2 mg/L; in experiment [13], above 64 mg/L; in experiment [14], 0.25 mg/L. For the same molecule, the minimal inhibitory concentration (MIC) is 2 mg/L in experiment [15]; 16 mg/L in experiment [16]; below 0.06 mg/L in experiment [17]; 2 mg/L in [19]; 2 mg/L in experiment [21]; 64 mg/L in experiment [22]. The minimum inhibitory concentration (MIC) in experiment [23] was above 64 mg/L; in experiment [24] it was 32 mg/L. Also, the 50% effect level in experiment [7] (ED50) was put at a dose of 32.5 mg/kg. The IC50 in [11] was found to be 2.4 nM; in [18], 1.4 nM; in [20], 14 nM.
